For one assay, the system named is MCF7. The experiment in a line: Antiproliferative activity against human MCF7 cells after 72 hrs by MTT assay. Particulars: MCF7, 72 h. The format is functional, cell-based. Put shortly:
(§1)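 Exponentially growing cells were seeded at about 3×10^3 per well and left 24 h, then given fresh medium with a range of compound concentrations for 72 h. MTT solution (5 mg/mL) was added for another 4 h. Medium was removed, formazan was dissolved in DMSO, and absorbance was read at 570 nm. IC50 was derived statistically.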

In a further assay the test system is MGC-803. Description: Antiproliferative activity against human MGC803 cells after 72 hrs by MTT assay. Particulars: MGC-803, 72 h. It counts as functional, cell-based. An outline of the steps: as §1
(Formazan colour is commonly taken as a measure of viable cells.)

The subject of the next assay is SMMC-7721. Description: Antiproliferative activity against human SMMC7721 cells after 72 hrs by MTT assay. The format is functional, cell-based. Particulars: SMMC-7721, 72 h. An outline of the steps: as §1
A further assay deals with GES1. Description: Cytotoxicity against human GES-1 cells after 72 hrs by MTT assay. It counts as cell-based. Particulars: GES1, 72 h. An outline of the steps: as §1

Molecules are shown by their SMILES. Some results are limits rather than exact numbers.

As a reminder, the IC50 is the concentration at which inhibition is half-maximal. A higher IC50 goes with weaker potency. Consider `S=C(N/N=C/c1ccc2ccccc2c1)N1CCOCC1`, for which the IC50 with MCF7 was above 64 µM; with MGC-803, 32.6 µM; in the assay with SMMC-7721 it was above 64 µM.
Consider `C/C(=N\NC(=S)N1CCOCC1)c1ccccc1O`, for which the IC50 in the assay on MCF7 is 49.2 µM; with MGC-803, 11.2 µM; in the assay with SMMC-7721 it was above 64 µM.
Consider `Oc1c(Br)cc(Br)cc1/C=N/NC(=S)N1CCOCC1`, for which the IC50 was above 64 µM in the assay on MCF7, 20.4 µM in the assay with MGC-803 and 32.6 µM with SMMC-7721.
On the same counts, the results for `C/C(=N\NC(=S)N1CCOCC1)c1cccc(O)c1` are above 64 µM, above 64 µM and above 64 µM.
With `COc1ccc(/C=N/NC(=S)N2CCOCC2)c(O)c1`, the values for the IC50 with MCF7, in the assay on MGC-803 and with SMMC-7721 were above 64 µM, 56.1 µM and 38.3 µM, respectively.
Regarding `Oc1ccc2ccccc2c1/C=N/NC(=S)N1CCOCC1`, the figures for the IC50 with MCF7, in the assay with MGC-803 and with SMMC-7721 were above 64 µM, above 64 µM and 44.9 µM, respectively.
For `CC(C)(C)OC(=O)N1CCN(C(=S)N/N=C/c2ccccc2O)CC1`, the IC50 was 41.9 µM in the assay with MCF7, 10.2 µM in the assay on MGC-803 and 27.3 µM in the assay on SMMC-7721.
With `C/C(=N\NC(=S)N1CCOCC1)c1cc(Cl)ccc1O`, the figures for the IC50 in the assay with MCF7, in the assay with MGC-803 and in the assay with SMMC-7721 were 29.2 µM, 3.06 µM and above 64 µM, respectively.
As for `NC(=S)N/N=C/c1ncccc1N` [TRIAPINE], the IC50 in the assay with MCF7 amounted to 18.9 µM; in the assay with MGC-803, 9.68 µM; in the assay on SMMC-7721, 42.8 µM; in the assay with GES1, 5.4 µM.

(Values after ChEMBL document CHEMBL4261561, “Thiosemicarbazone-based selective proliferation inactivators inhibit gastric cancer cell growth, invasion, and migration” (Medchemcomm, 2017).)
